Numbered stars: 1 amine (or outer) side, 2 acyl side, 3 side chain; on linkers, the order of the positions; unused ones are H or OH. Square brackets hold non-standard residues; d marks the D form. Side chains are listed from the residue outwards. Peptide text beside a SMILES is read from it. * marks the point of attachment. ξ: configuration not given here. X2 = CCCCCCCCCCCCCC(CCCCC(=O)*)C(=O)O; ξγGlu = O=C(O)C(CCC(=O)[*:2])N[*:1]; Stearoyl = CCCCCCCCCCCCCCCCCC(=O)*; Palmitoyl = CCCCCCCCCCCCCCCC(=O)*; ξK = NCCCCC(N)C(=O)O
Molecular target: Glucagon-like peptide 1 receptor (Homo sapiens, UniProt P43220)
Sequence (P43220 whole entry): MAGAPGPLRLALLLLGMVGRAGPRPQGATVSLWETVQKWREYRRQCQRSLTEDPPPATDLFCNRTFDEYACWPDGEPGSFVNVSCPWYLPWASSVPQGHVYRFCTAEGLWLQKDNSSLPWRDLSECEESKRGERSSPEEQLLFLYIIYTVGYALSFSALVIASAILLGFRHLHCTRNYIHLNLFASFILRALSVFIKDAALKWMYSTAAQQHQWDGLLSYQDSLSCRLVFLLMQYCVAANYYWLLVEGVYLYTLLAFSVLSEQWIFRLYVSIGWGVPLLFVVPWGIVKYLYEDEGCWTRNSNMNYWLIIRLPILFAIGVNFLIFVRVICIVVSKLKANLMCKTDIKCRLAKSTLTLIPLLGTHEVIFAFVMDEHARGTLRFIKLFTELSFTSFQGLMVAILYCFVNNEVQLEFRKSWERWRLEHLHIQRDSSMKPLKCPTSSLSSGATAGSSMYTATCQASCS
Experiment: Potency measured using recombinant human GLP-1 receptor expressed in Baby Hamster Kidney (BHK)cells
Format: cell-based
Details: not given

Row | EC50 [pM] | Structure (SMILES)
1 | 121 | CCCCCCCCCCCCCCCC(=O)NC(CCC(=O)NCCCC[C@H](NC(=O)[C@@H](NC(=O)[C@H](CC(C)C)NC(=O)[C@H](Cc1c[nH]c2ccccc12)NC(=O)[C@H](C)NC(=O)[C@@H](NC(=O)[C@H](Cc1ccccc1)NC(=O)[C@H](CCC(=O)O)NC(=O)[C@H](CCCN=C(N)N)NC(=O)[C@H](C)NC(=O)[C@H](C)NC(=O)[C@H](CCC(N)=O)NC(=O)CNC(=O)[C@H](CCC(=O)O)NC(=O)[C@H](CC(C)C)NC(=O)[C@H](Cc1ccc(O)cc1)NC(=O)[C@H](CO)NC(=O)[C@H](CO)NC(=O)[C@@H](NC(=O)[C@H](CC(=O)O)NC(=O)[C@H](CO)NC(=O)[C@@H](NC(=O)[C@H](Cc1ccccc1)NC(=O)[C@@H](NC(=O)CNC(=O)[C@H](CCC(=O)O)NC(=O)[C@H](C)NC(=O)[C@@H](N)Cc1c[nH]cn1)[C@@H](C)O)[C@@H](C)O)C(C)C)[C@@H](C)CC)C(C)C)C(=O)NCC(=O)N[C@@H](CCCCN=C(N)N)C(=O)NCC(=O)O)C(=O)O (stereo partly specified)
2 | 210 | CCCCCCCCCCCCCC(CCCCC(=O)NCCCC[C@H](NC(=O)CNC(=O)[C@H](CCCN=C(N)N)NC(=O)[C@@H](NC(=O)[C@H](CC(C)C)NC(=O)[C@H](Cc1c[nH]c2ccccc12)NC(=O)[C@H](C)NC(=O)[C@@H](NC(=O)[C@H](Cc1ccccc1)NC(=O)[C@H](CCC(=O)O)NC(=O)[C@H](CCCN=C(N)N)NC(=O)[C@H](C)NC(=O)[C@H](C)NC(=O)[C@H](CCC(N)=O)NC(=O)CNC(=O)[C@H](CCC(=O)O)NC(=O)[C@H](CC(C)C)NC(=O)[C@H](Cc1ccc(O)cc1)NC(=O)[C@H](CO)NC(=O)[C@H](CO)NC(=O)[C@@H](NC(=O)[C@H](CC(=O)O)NC(=O)[C@H](CO)NC(=O)[C@@H](NC(=O)[C@H](Cc1ccccc1)NC(=O)[C@@H](NC(=O)CNC(=O)[C@H](CCC(=O)O)NC(=O)[C@H](C)NC(=O)[C@@H](N)Cc1c[nH]cn1)[C@@H](C)O)[C@@H](C)O)C(C)C)[C@@H](C)CC)C(C)C)C(=O)NCC(=O)O)C(=O)O (stereo partly specified) (H-HAEGTFTSDVSSYLEGQAAREFIAWLVRGK(X2)G-OH)
3 | 116 | CCCCCCCCCCCCCCCCCC(=O)NC(CCC(=O)NCCCC[C@H](NC(=O)CNC(=O)[C@H](CCCN=C(N)N)NC(=O)[C@@H](NC(=O)[C@H](CC(C)C)NC(=O)[C@H](Cc1c[nH]c2ccccc12)NC(=O)[C@H](C)NC(=O)[C@@H](NC(=O)[C@H](Cc1ccccc1)NC(=O)[C@H](CCC(=O)O)NC(=O)[C@H](CCCN=C(N)N)NC(=O)[C@H](C)NC(=O)[C@H](C)NC(=O)[C@H](CCC(N)=O)NC(=O)CNC(=O)[C@H](CCC(=O)O)NC(=O)[C@H](CC(C)C)NC(=O)[C@H](Cc1ccc(O)cc1)NC(=O)[C@H](CO)NC(=O)[C@H](CO)NC(=O)[C@@H](NC(=O)[C@H](CC(=O)O)NC(=O)[C@H](CO)NC(=O)[C@@H](NC(=O)[C@H](Cc1ccccc1)NC(=O)[C@@H](NC(=O)CNC(=O)[C@H](CCC(=O)O)NC(=O)[C@H](C)NC(=O)[C@@H](N)Cc1c[nH]cn1)[C@@H](C)O)[C@@H](C)O)C(C)C)[C@@H](C)CC)C(C)C)C(=O)NCC(=O)O)C(=O)O (stereo partly specified) (H-HAEGTFTSDVSSYLEGQAAREFIAWLVRGK([ξγGlu-Stearoyl])G-OH)
4 | 36.3 | CCCCCCCCCCCCCCCC(=O)NC(CCC(=O)NCCCC[C@H](NC(=O)[C@H](CCCN=C(N)N)NC(=O)[C@H](C)NC(=O)[C@H](C)NC(=O)[C@H](CCC(N)=O)NC(=O)CNC(=O)[C@H](CCC(=O)O)NC(=O)[C@H](CC(C)C)NC(=O)[C@H](Cc1ccc(O)cc1)NC(=O)[C@H](CO)NC(=O)[C@H](CO)NC(=O)[C@@H](NC(=O)[C@H](CC(=O)O)NC(=O)[C@H](CO)NC(=O)[C@@H](NC(=O)[C@H](Cc1ccccc1)NC(=O)[C@@H](NC(=O)CNC(=O)[C@H](CCC(=O)O)NC(=O)[C@H](C)NC(=O)[C@@H](N)Cc1c[nH]cn1)[C@@H](C)O)[C@@H](C)O)C(C)C)C(=O)N[C@@H](Cc1ccccc1)C(=O)N[C@H](C(=O)N[C@@H](C)C(=O)N[C@@H](Cc1c[nH]c2ccccc12)C(=O)N[C@@H](CC(C)C)C(=O)N[C@H](C(=O)N[C@@H](CCCN=C(N)N)C(=O)NCC(=O)N[C@@H](CCCN=C(N)N)C(=O)NCC(=O)O)C(C)C)[C@@H](C)CC)C(=O)O (stereo partly specified) (H-HAEGTFTSDVSSYLEGQAARK([ξγGlu-Palmitoyl])FIAWLVRGRG-OH)
5 | 213 | CCCCCCCCCCCCCCCCCC(=O)NC(CCC(=O)NCCCCC(NC(=O)[C@H](CCC(=O)O)NC(=O)[C@H](CCCN=C(N)N)NC(=O)CNC(=O)[C@H](CCCN=C(N)N)NC(=O)[C@@H](NC(=O)[C@H](CC(C)C)NC(=O)[C@H](Cc1c[nH]c2ccccc12)NC(=O)[C@H](C)NC(=O)[C@@H](NC(=O)[C@H](Cc1ccccc1)NC(=O)[C@H](CCC(=O)O)NC(=O)[C@H](CCCN=C(N)N)NC(=O)[C@H](C)NC(=O)[C@H](C)NC(=O)[C@H](CCC(N)=O)NC(=O)CNC(=O)[C@H](CCC(=O)O)NC(=O)[C@H](CC(C)C)NC(=O)[C@H](Cc1ccc(O)cc1)NC(=O)[C@H](CO)NC(=O)[C@H](CO)NC(=O)[C@@H](NC(=O)[C@H](CC(=O)O)NC(=O)[C@H](CO)NC(=O)[C@@H](NC(=O)[C@H](Cc1ccccc1)NC(=O)[C@@H](NC(=O)CNC(=O)[C@H](CCC(=O)O)NC(=O)CNC(=O)[C@@H](N)Cc1c[nH]cn1)[C@@H](C)O)[C@@H](C)O)C(C)C)[C@@H](C)CC)C(C)C)C(=O)O)C(=O)O (stereo partly specified) (H-HGEGTFTSDVSSYLEGQAAREFIAWLVRGRE[ξK]([ξγGlu-Stearoyl])-OH)

Test system: not listed separately
Experiment: Plasma half life was determined in pigs
Format: ADME, organism-based, Sus scrofa
Details: pig
In short: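 Landrace × Duroc × Yorkshire pigs, 25–50 kg, two per compound; single sc dose, 0.5 nmol/kg for analogues, 15 nmol/kg for GLP-1. Jugular catheter blood at 0–72 h, extra early samples for GLP-1; EDTA/aprotinin/bacitracin-stabilized plasma. Unextracted plasma assayed by N-terminal-specific GLP-1 radioimmunoassay against spiked pig-plasma calibrators; half-life calculated per pig, reported as mean ± SD.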

Row | half-life [h] | Structure (SMILES)
6 | 13 | CCCCCCCCCCCCCCCC(=O)NC(CCC(=O)NCCCC[C@H](NC(=O)[C@@H](NC(=O)[C@H](CC(C)C)NC(=O)[C@H](Cc1c[nH]c2ccccc12)NC(=O)[C@H](C)NC(=O)[C@@H](NC(=O)[C@H](Cc1ccccc1)NC(=O)[C@H](CCC(=O)O)NC(=O)[C@H](CCCN=C(N)N)NC(=O)[C@H](C)NC(=O)[C@H](C)NC(=O)[C@H](CCC(N)=O)NC(=O)CNC(=O)[C@H](CCC(=O)O)NC(=O)[C@H](CC(C)C)NC(=O)[C@H](Cc1ccc(O)cc1)NC(=O)[C@H](CO)NC(=O)[C@H](CO)NC(=O)[C@@H](NC(=O)[C@H](CC(=O)O)NC(=O)[C@H](CO)NC(=O)[C@@H](NC(=O)[C@H](Cc1ccccc1)NC(=O)[C@@H](NC(=O)CNC(=O)[C@H](CCC(=O)O)NC(=O)[C@H](C)NC(=O)[C@@H](N)Cc1c[nH]cn1)[C@@H](C)O)[C@@H](C)O)C(C)C)[C@@H](C)CC)C(C)C)C(=O)NCC(=O)N[C@@H](CCCCN=C(N)N)C(=O)NCC(=O)O)C(=O)O (stereo partly specified)
